# High-throughput results from PubChem BioAssay.
# Rpn11 inh: inhibitors of human proteasome Rpn11; human 26S proteasome, Ub4-pepOG fluorescence polarization; 20S core pre-blocked with epoxomicin; inhibition, % at 20 µM; AID 588493; 360,000 tested, 0.59% active;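 active = inhibition at 20 µM, scaled to each plate's controls, above about 33%, limit read from the data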
# CSN deneddyl inh: CSN deneddylation inhibition. AID 651999. inhibition, % at 12.5 µM. Q92905. 360,000 tested, 0.38% active. Purified CSN, SCF-Nedd8-OG deneddylation, fluorescence polarization;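 active = pattern-corrected inhibition above about 35%, with an unprinted fluorescence ratio check between 0.5 and 1.5, limit read from the data, passing the limit was not always enough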;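 note: 0% = enzyme with substrate and 100% = substrate without enzyme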
#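 test system = HEK293T-derived human Csn5 enzyme | amount = 0.24 nM Csn5 enzyme, final concentration | medium = Tris/NaCl/DTT buffer, pH 7.5 | schedule = 90 min reaction at room temperature | signal = FP | evaluation = inhibition of Csn5 cleavage, % | compound dosing = single dose of 12.5 µM compound with 0.25% DMSO | probe or stimulus = 10 nM SCFSkp2-Nedd8OG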
# HNF4A DNA FP: change in binding of human HNF4 alpha to DNA; activity change, % at 10 µM; P41235; HNF4a-FITC DNA binding, fluorescence polarization, 1 h; 360,000 tested, 0.3% active; in the data active = activity change above about 30%, passing the limit was not always enough
# TPT1 inh: inhibitors of Candida albicans tRNA 2'-phosphotransferase TPT1; recombinant caTPT1, FP RNA substrate dephosphorylation; 300,000 tested, 0.81% active; AID 1962; inhibition, % at 5 µM;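 active = inhibition above the mean of all tested compounds plus 3 SD, set per screening campaign, cut at about 24% in these data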;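 note: plate controls were DMSO alone for no effect and ferristatin control at 100 nM for full effect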
# Myeloid diff MLP: myeloid differentiation induction; 360,000 tested, 1% active; ER-HoxA9 myeloid progenitors, lysozyme-GFP differentiation, flow cytometry; calls only at 10 µM;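 active = normalized GFP-positive differentiation at or above the plate's own cutoff, the solvent-only control mean plus 3 SD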;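 note: cells exposed to compound for four days before flow analysis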
# Rpn11 confirm: confirmation of human proteasome Rpn11 inhibitors; 1,900 tested, 29% active; purified human 26S proteasome, Ub4-pepOG fluorescence polarization; proteasome pretreated with epoxomicin; inhibition, % at 20 µM; AID 602318; shares compounds with Rpn11 inh
# MMP-2 counter: counter-screen for RPN11 inhibitors: inhibition of human MMP-2; shares compounds with Rpn11 inh; recombinant MMP-2, FRET peptide cleavage fluorescence; inhibition, % at 20 µM; 1,900 tested, 4% active;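 note: human MMP-2 activated beforehand with APMA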
# Thrombin inh: thrombin (bovine) inhibition counter-screen | shares compounds with Rpn11 inh | bovine thrombin cleavage of Ub4-pepOG, fluorescence polarization | inhibition, % at 20 µM | 1,900 tested, 13% active;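 active = mean inhibition at least 40% at 20 µM, or signal 3 deviations below plate average, so some actives read negative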;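 note: plate controls were thrombin with DMSO for no effect and buffer wells lacking thrombin for full effect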
# Target sequence (P00735 whole entry, looked up): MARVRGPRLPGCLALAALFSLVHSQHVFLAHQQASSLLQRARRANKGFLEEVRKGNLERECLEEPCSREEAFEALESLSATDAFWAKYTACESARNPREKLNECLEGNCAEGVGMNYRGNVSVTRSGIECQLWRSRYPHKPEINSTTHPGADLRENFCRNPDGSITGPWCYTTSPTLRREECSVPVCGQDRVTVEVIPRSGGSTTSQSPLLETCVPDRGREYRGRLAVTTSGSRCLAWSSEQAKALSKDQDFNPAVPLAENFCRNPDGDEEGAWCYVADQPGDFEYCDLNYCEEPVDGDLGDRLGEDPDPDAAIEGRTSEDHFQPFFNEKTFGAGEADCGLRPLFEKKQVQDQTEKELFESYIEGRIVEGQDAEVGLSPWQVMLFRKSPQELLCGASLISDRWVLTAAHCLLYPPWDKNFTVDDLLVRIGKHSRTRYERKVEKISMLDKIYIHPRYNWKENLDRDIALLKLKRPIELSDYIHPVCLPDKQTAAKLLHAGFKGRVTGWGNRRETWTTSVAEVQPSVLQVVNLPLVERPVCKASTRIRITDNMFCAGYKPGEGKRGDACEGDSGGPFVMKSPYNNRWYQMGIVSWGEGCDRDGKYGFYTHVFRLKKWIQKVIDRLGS
# Numbers without * were called inactive; i = inactive; ? = inconclusive; / = not tested or not shown; + = active, no number. A selection: hits, their analogues and other compounds. The true share with any hit is near 2.3%. Cut-off read from the data, not from the text of the source, unless noted: active = inhibition above about 40%; inactive = the rest.
SMILES,Rpn11 inh,CSN deneddyl inh,HNF4A DNA FP,TPT1 inh,Myeloid diff MLP,Rpn11 confirm,MMP-2 counter,Thrombin inh
Cc1ccc(C2CC(c3cccs3)=NN2S(=O)(=O)c2ccc(C)cc2)cc1 (stereo not drawn),45*,14,24,-1,i,41*,-12,19
COc1cc(NC(=O)CN(C)S(=O)(=O)c2ccc(C)cc2)cc(OC)c1,38*,-1,1,-2,i,3,21,-1
COc1ccc(N2CCc3c(C)nc4c(OC)cccc4c32)cc1,43*,10,5,0,?,-15,-25,-2
CCN1CCc2c(sc(NC(=O)c3ccc(S(=O)(=O)N(C)CC4CCCO4)cc3)c2C(N)=O)C1 (stereo not drawn),5,-4,2,9,i,/,/,/
COC(=O)c1ccc(NC(=O)CCN2CCN(c3ccccc3)CC2)cc1,154*,-1,8,-10,i,2,-17,-3
CC1CN(CC(=O)Nc2nc3ccccc3s2)CC(C)O1 (stereo not drawn),5,2,8,2,/,/,/,/
CC(C)(C)OC(=O)n1cccc1/C=C1\c2ccccc2C(=O)N1c1ccccc1,41*,13,28,/,i,34,21,7
Cc1ccc2c(c1)N=C(c1ccc(Cl)cc1)CO2,1,1,1,-4,i,/,/,/
CC1Cc2nc(SCC(=O)Nc3ccc4c(c3)OCCO4)n(C)c(=O)c2S1 (stereo not drawn),12,3,4,2,i,/,/,/
O=C1NC[C@H](CCCCN2C[C@H](Cc3ccc(O)cc3)N(CCc3ccccc3)C(=O)C2=O)N(CCC2CCCCC2)C1=O,/,5,-3,/,i,/,/,/
Nc1nc(-c2cc(O)ccc2[N+](=O)[O-])cc(-c2ccccc2)c1[N+](=O)[O-],40*,24,-20,/,/,43*,-21,15
Cc1cc(C)n(CC(O)Cn2c3ccccc3c3ccccc32)c(=O)n1 (stereo not drawn),48*,4,7,0,i,0,0,-4
COc1ccc(C(=O)Nc2ccc(N3CCCC3)cc2)cc1,43*,13,9,9,+,13,-10,-6
COc1ccccc1[C@H]1C(c2ccccc2)=NN(c2ccccc2)[C@@H]1CO,6,2,0,/,i,/,/,/
O=C(CCc1ccccc1)Nc1ccccc1,-5,2,-2,-2,i,/,/,/
N=c1c(C(=O)NC2CCCCC2)cc2c(=O)n3ccccc3nc2n1Cc1ccc(F)cc1,51*,3,8,3,i,18,-28,-91
Cc1ccc(CNC(=O)c2nnn(CC(=O)Nc3cc(C)cc(C)c3)c2N)cc1,58*,25,-2,3,i,51*,-31,-13
CCOc1ccc2ccc(OCC)c(/C=N/n3cnnc3)c2c1,4,3,0,-1,i,/,/,/
CCN(CC(=O)Nc1c(F)cccc1F)C(=O)CCc1nc2sc3c(c2c(=O)[nH]1)CCCC3,68*,27,2,16,i,64*,-3,41*
O=S(=O)(Nc1nc2ccccc2nc1Nc1ccc2c(c1)OCO2)c1ccc(F)cc1,38*,15,12,-2,i,14,6,-17
COC(=O)c1sc2nc(CN3CCN(c4ccc(OC)cc4)CC3)[nH]c(=O)c2c1C,15,1,5,6,i,/,/,/
O=C(NCc1ccco1)c1ccc2sc([C@H]3C[C@H](O)[C@@H](CO)O3)nc2c1,-4,3,-4,/,i,/,/,/
Cc1ccc(NC(=O)C2CCN(S(=O)(=O)c3ccc4c(c3)NC(=O)C(C)S4)CC2)cc1Cl (stereo not drawn),42*,0,5,8,/,44*,1,35
CCCCNC(=O)C1C(c2ccc(C(F)(F)F)cc2)=Nc2ccccc2N1C(=O)c1cccc2ccccc12 (stereo not drawn),/,3,8,/,i,/,/,/
O=P(c1ccccc1)(c1ccccc1)c1ccccc1C(Br)Br,5,-1,-2,/,i,/,/,/
SMILES,Rpn11 inh,CSN deneddyl inh,HNF4A DNA FP,TPT1 inh,Myeloid diff MLP,Rpn11 confirm,MMP-2 counter,Thrombin inh
N=c1n(CC(=O)c2ccc([N+](=O)[O-])cc2)c2ccccc2n1Cc1ccccc1Cl,25,-5,6,0,i,/,/,/
Fc1ccc(-c2nc3c4ccccc4ccn3c2Cc2cccc(Cl)c2)cc1,43*,1,10,/,i,68*,4,74*
O=C(O)c1ccc(-n2c(=O)c3ccccc3c3ccccc3c2=O)cc1,-1,-17,-1,1,i,/,/,/
Oc1ccc(Cl)cc1N=Cc1sc2ccccc2c1Cl,16,2,4,11,i,/,/,/
O=[N+]([O-])c1cc(-c2ccccc2)cc([N+](=O)[O-])c1O,0,-5,4,/,i,/,/,/
CC(C)=CCC/C(C)=C/CNC(=O)C[C@H]1C[C@H](C(=O)N2CCCCC2)[C@@]2(CCc3ccccc3)c3[nH]c4cc(-c5ccco5)ccc4c3CCN2C1=O,47*,18,15,/,i,15,3,3
COc1ccc(N2CCN(C(=O)c3ccc4c(c3)NC(=O)C(CSCc3ccccc3F)N4)CC2)cc1 (stereo not drawn),47*,2,34,/,i,31,30,22
Cc1cccc(C)c1NC(=O)C1(C)CN(S(C)(=O)=O)CC(=O)N1CCc1ccccc1F (stereo not drawn),/,2,2,/,i,/,/,/
CC1=NNC(=O)C1CC(=O)N/N=C/C(Br)=C/c1ccccc1 (stereo not drawn),3,1,-3,-2,i,/,/,/
Cn1c(C(=O)N2CCC(C(=O)NCc3ccccc3)CC2)cc2sccc21,1,-3,4,1,i,/,/,/
COc1ccc(/C=C2\SC(=O)N(CCCC(=O)Nc3ccc(C(=O)O)cc3)C2=O)cc1OC,5,0,-2,-2,i,/,/,/
Cc1cccc(NC(=O)C(=O)NCC2CCCN2S(=O)(=O)c2cccs2)c1 (stereo not drawn),-2,3,5,/,i,/,/,/
COc1ccc(-c2csc(NCCc3nc4cc(Cl)c(N5CCCCC5)cc4n3CCOCCO)n2)cc1,42*,7,10,4,i,7,5,1
CCOC(=O)c1[nH]c(C)c(C(=O)Nc2ccc(C)c(F)c2)c1C,3,1,2,0,i,/,/,/
O=c1[nH][nH]c2c1[C@H](c1ccccc1)O[C@H](C1CCCCC1)C2,/,-2,1,/,i,/,/,/
O=C(CN1CCCCC1)Nc1nnc(-c2ccccc2)s1,1,2,5,-4,i,/,/,/
